≈ marks a conversion by molar mass, not a printed value. Calls of active or inactive are those of the source. No cut-off for these calls is given here.
Columns and labels:
Escherichia coli [1] = test: Antimicrobial activity against Escherichia coli ATCC 25922 assessed as maximum killing rate constant; type: functional
How it was run: (§1)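 Constant-concentration time-kill curves, 6 h, in triplicate. […] Inoculum of ~5 × 10⁵ CFU/ml was grown 2 h before drug was added. Samples taken 0–6 h were counted by droplet plating after 20–24 h at 37°C. A two-compartment model (susceptible plus persister cells) was fitted simultaneously across conditions to obtain growth and maximal kill rate constants.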

Escherichia coli [2] = test: Antimicrobial activity against Escherichia coli ATCC 25922 by serial dilution twofold broth microdilution method in presence of 40 g/L bovine serum albumin; type: functional; details: in the assay text read “macrodilution” for “microdilution”
How it was run: (§2)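 Broth macrodilution, serial twofold dilutions, run per CLSI guidelines. Media were MHB (E. coli) or THB (S. pneumoniae), used with or without 40 g/liter BSA or HSA; supplemented broth was 0.2-μm filtered and adjusted to pH 7.4. Inoculum came from overnight 5% sheep blood agar colonies set to 0.5 McFarland in saline and diluted in broth to ~5 × 10⁵ CFU/ml. Six determinations; values reported as modes.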

Escherichia coli [3] = test: Antimicrobial activity against Escherichia coli ATCC 25922 by serial dilution twofold broth macrodilution method in presence of 40 g/L human serum albumin
Streptococcus pneumoniae [4] = test: Antimicrobial activity against penicillin-sensitive Streptococcus pneumoniae ATCC 6303 by serial dilution twofold broth microdilution method in presence of 40 g/L human serum albumin; type: functional; details: in the assay text read “macrodilution” for “microdilution”; how it was run: as §2
Streptococcus pneumoniae [5] = test: Antimicrobial activity against penicillin-sensitive Streptococcus pneumoniae ATCC 6303 assessed as growth rate constant; type: functional; how it was run: as §1
Streptococcus pneumoniae [6] = test: Antimicrobial activity against penicillin-sensitive Streptococcus pneumoniae ATCC 6303 in presence of human serum albumin; type: functional, organism-based; how it was run: as §2
Streptococcus pneumoniae [7] = test: Antimicrobial activity against penicillin-sensitive Streptococcus pneumoniae ATCC 6303 in presence of bovine serum albumin; type: functional, organism-based; how it was run: as §2
Streptococcus pneumoniae [8] = test: Bactericidal activity against penicillin-sensitive Streptococcus pneumoniae ATCC 6303 at 8 times MIC after 24 hrs by time kill analysis in presence of 40 g/L human serum albumin; type: functional, organism-based
Escherichia coli [9] = test: Bactericidal activity against Escherichia coli ATCC 25922 at 8 times MIC after 24 hrs by time kill analysis in presence of 40 g/L human serum albumin; type: functional, organism-based
Streptococcus pneumoniae [10] = test: Antimicrobial activity against penicillin-sensitive Streptococcus pneumoniae ATCC 6303; type: functional, organism-based; how it was run: as §2
Streptococcus pneumoniae [11] = test: Bactericidal activity against penicillin-sensitive Streptococcus pneumoniae ATCC 6303 at 8 times MIC after 6 hrs by time kill analysis in presence of 40 g/L bovine serum albumin
Escherichia coli [12] = test: Antimicrobial activity against Escherichia coli ATCC 25922; type: functional, organism-based; how it was run: as §2
Escherichia coli [13] = test: Bactericidal activity against Escherichia coli ATCC 25922 at 8 times MIC after 6 hrs by time kill analysis in presence of 40 g/L bovine serum albumin
Escherichia coli [14] = test: Antimicrobial activity against Escherichia coli ATCC 25922 by serial dilution twofold broth microdilution method; type: functional; details: in the assay text read “macrodilution” for “microdilution”; how it was run: as §2
Escherichia coli [15] = test: Antimicrobial activity against Escherichia coli ATCC 25922 by in presence of human serum albumin; type: functional, organism-based; how it was run: as §2
Streptococcus pneumoniae [16] = test: Antimicrobial activity against penicillin-sensitive Streptococcus pneumoniae ATCC 6303 by serial dilution twofold broth microdilution method in presence of 40 g/L bovine serum albumin; type: functional; details: in the assay text read “macrodilution” for “microdilution”; how it was run: as §2
Escherichia coli [17] = test: Antimicrobial activity against Escherichia coli ATCC 25922 in presence of bovine serum albumin; type: functional, organism-based; how it was run: as §2
Escherichia coli [18] = test: Bactericidal activity against Escherichia coli ATCC 25922 at 8 times MIC after 24 hrs by time kill analysis; type: functional, organism-based
Streptococcus pneumoniae [19] = test: Antimicrobial activity against penicillin-sensitive Streptococcus pneumoniae ATCC 6303 by serial dilution twofold broth microdilution method; type: functional; details: in the assay text read “macrodilution” for “microdilution”; how it was run: as §2
Streptococcus pneumoniae [20] = test: Bactericidal activity against penicillin-sensitive Streptococcus pneumoniae ATCC 6303 at 8 times MIC after 24 hrs by time kill analysis; type: functional, organism-based
Streptococcus pneumoniae [21] = test: Antimicrobial activity against penicillin-sensitive Streptococcus pneumoniae ATCC 6303 assessed as maximum killing rate constant; type: functional; how it was run: as §1
Escherichia coli [22] = test: Antimicrobial activity against Escherichia coli ATCC 25922 assessed as growth rate constant; type: functional; how it was run: as §1
Albumin [23] = target: T1, Albumin (Bos taurus, UniProt P02769); test: Binding affinity to pooled adult bovine serum albumin; type: ADME; details: cattle, read-out: PB (converted)
T1 sequence (P02769 whole entry, the tested form may be a part): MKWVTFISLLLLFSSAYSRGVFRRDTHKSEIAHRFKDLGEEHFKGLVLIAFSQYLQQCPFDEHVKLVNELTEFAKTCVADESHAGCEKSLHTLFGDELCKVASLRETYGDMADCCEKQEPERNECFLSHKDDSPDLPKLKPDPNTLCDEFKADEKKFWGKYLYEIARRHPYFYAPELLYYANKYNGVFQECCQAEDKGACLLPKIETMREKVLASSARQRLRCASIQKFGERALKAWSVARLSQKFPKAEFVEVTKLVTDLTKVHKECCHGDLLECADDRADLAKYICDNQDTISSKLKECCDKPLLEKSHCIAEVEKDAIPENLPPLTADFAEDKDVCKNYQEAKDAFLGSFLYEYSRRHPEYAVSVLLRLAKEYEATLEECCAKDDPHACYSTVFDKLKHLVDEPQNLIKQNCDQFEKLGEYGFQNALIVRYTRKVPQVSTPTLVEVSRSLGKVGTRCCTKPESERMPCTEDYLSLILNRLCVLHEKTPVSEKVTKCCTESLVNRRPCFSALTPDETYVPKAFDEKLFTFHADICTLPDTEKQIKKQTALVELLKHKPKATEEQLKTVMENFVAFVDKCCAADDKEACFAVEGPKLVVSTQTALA
How it was run: (§3)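 In vitro microdialysis at 20, 40, 80, 160 and 320 μg/ml drug, in triplicate, at 37°C. Matrices were THB with 40 g/liter BSA or HSA, pooled adult bovine serum, or untreated pooled human plasma. Probes were perfused with lactated Ringer at 2.0 μl/min, with recovery set in Ringer alone. Samples were taken over a 30-min period and assayed by HPLC-UV. Binding = 1 − dialysate/(recovery × total).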

Plasma [24] = test: Protein binding in pooled human plasma by microdialysis; type: ADME, cell-free; how it was run: as §3
[25] = Plasma protein binding in healthy human 1t […], iv administered as single dose by LC-MS-MS method; type: ADME, organism-based; details: read-out: PPB (converted)
Albumin [26] = target: T1, Albumin; test: Binding affinity to bovine serum albumin in THB medium containing 40 g/L BSA; type: ADME; details: cattle, bovine serum albumin (40 g/L) in THB medium; read-out: PB (converted); how it was run: as §3
Albumin [27] = target: Albumin (Homo sapiens, UniProt P02768); test: Binding affinity to human serum albumin in THB medium containing 40 g/L HSA; type: ADME; details: human serum albumin (40 g/L) in THB medium, read-out: PB (converted); how it was run: as §3
Albumin (Homo sapiens, UniProt P02768), sequence (P02768 whole entry): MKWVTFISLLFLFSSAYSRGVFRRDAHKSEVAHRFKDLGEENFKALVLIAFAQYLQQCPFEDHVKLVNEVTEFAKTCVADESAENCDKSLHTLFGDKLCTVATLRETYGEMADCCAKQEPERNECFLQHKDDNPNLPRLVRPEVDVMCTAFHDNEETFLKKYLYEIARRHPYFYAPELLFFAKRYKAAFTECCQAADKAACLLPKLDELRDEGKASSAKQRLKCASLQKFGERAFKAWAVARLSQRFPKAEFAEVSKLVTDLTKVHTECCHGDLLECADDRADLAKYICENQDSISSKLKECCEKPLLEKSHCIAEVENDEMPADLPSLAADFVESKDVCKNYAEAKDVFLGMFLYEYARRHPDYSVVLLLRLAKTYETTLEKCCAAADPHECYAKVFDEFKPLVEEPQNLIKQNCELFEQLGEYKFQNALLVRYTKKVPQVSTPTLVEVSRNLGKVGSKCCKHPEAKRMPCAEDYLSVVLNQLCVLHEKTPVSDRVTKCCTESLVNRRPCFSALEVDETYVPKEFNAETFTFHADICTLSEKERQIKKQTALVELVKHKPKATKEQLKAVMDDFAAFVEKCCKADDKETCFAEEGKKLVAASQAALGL

Plasma [28] = test: Plasma protein binding in human at 400 ug/ml; type: ADME, cell-free
[29] = Plasma protein binding in human at < 100 ug/ml; type: ADME, cell-free; details: read-out: PPB (converted)

## CO/N=C(\C(=O)N[C@@H]1C(=O)N2C(C(=O)O)=C(CSc3nc(=O)c(O)nn3C)CS[C@H]12)c1csc(N)n1 [CEFTRIAXONE]
Escherichia coli [1]
  Kkmax: 6.34 h⁻¹
Escherichia coli [2]
  MIC: 0.064 µg/mL
Escherichia coli [3]
  MIC: 2 µg/mL
Streptococcus pneumoniae [4]
  MIC: 0.16 µg/mL
Streptococcus pneumoniae [5]
  Ks: 1.56 h⁻¹
Streptococcus pneumoniae [6]
  EC50: 0.084 µg/mL
Streptococcus pneumoniae [7]
  EC50: 0.015 µg/mL
Streptococcus pneumoniae [8]
  Activity: inactive
Escherichia coli [9]
  Activity: inactive
Streptococcus pneumoniae [10]
  EC50: 0.004 µg/mL (≈ 0.00721 µM)
Streptococcus pneumoniae [11]
  Activity: inactive
Escherichia coli [12]
  EC50: 0.027 µg/mL (≈ 0.0487 µM)
Escherichia coli [13]
  Activity: inactive
Escherichia coli [14]
  MIC: 0.064 µg/mL (≈ 0.115 µM)
Escherichia coli [15]
  EC50: 1.1 µg/mL
Streptococcus pneumoniae [16]
  MIC: 0.02 µg/mL
Escherichia coli [17]
  EC50: 0.057 µg/mL
Escherichia coli [18]
  Activity: Active
Streptococcus pneumoniae [19]
  MIC: 0.01 µg/mL (≈ 0.018 µM)
Streptococcus pneumoniae [20]
  Activity: Active
Streptococcus pneumoniae [21]
  Kkmax: 3.59 h⁻¹
Escherichia coli [22]
  Ks: 2.4 h⁻¹

## C[C@@H](O)[C@H]1C(=O)N2C(C(=O)O)=C(S[C@@H]3CN[C@H](C(=O)Nc4cccc(C(=O)O)c4)C3)[C@H](C)[C@H]12 [ERTAPENEM]
Escherichia coli [1]
  Kkmax: 6.02 h⁻¹
Escherichia coli [2]
  MIC: 0.015 µg/mL
Escherichia coli [3]
  MIC: 0.03 µg/mL
Albumin [23]
  fraction unbound: 0.617
Streptococcus pneumoniae [4]
  MIC: 0.025 µg/mL
Streptococcus pneumoniae [5]
  Ks: 2.28 h⁻¹
Plasma [24]
  PPB: 73.8%
Streptococcus pneumoniae [6]
  EC50: 0.019 µg/mL
Streptococcus pneumoniae [7]
  EC50: 0.01 µg/mL
[25]
  fraction unbound: 0.16
Streptococcus pneumoniae [10]
  EC50: 0.01 µg/mL (≈ 0.021 µM)
Escherichia coli [12]
  EC50: 0.01 µg/mL (≈ 0.021 µM)
Escherichia coli [14]
  MIC: 0.015 µg/mL (≈ 0.0315 µM)
Escherichia coli [15]
  EC50: 0.014 µg/mL
Streptococcus pneumoniae [16]
  MIC: 0.025 µg/mL
Escherichia coli [17]
  EC50: 0.02 µg/mL
Albumin [26]
  fraction unbound: 0.876
Escherichia coli [18]
  Activity: Active
Streptococcus pneumoniae [19]
  MIC: 0.025 µg/mL (≈ 0.0526 µM)
Streptococcus pneumoniae [20]
  Activity: Active
Streptococcus pneumoniae [21]
  Kkmax: 3.28 h⁻¹
Escherichia coli [22]
  Ks: 2.76 h⁻¹
Albumin [27]
  fraction unbound: 0.822

## CO/N=C(\C(=O)N[C@@H]1C(=O)N2C(C(=O)O)=C(CSc3nc(=O)c(=O)[nH]n3C)CS[C@H]12)c1csc(N)n1 [CEFTRIAXONE]
Albumin [23]
  fraction unbound: 0.693
Plasma [24]
  PPB: 76.8%
[25]
  fraction unbound: 0.17
Plasma [28]
  PPB: 60%
Albumin [26]
  fraction unbound: 0.798
Albumin [27]
  fraction unbound: 0.431
[29]
  fraction unbound: 0.1

Source: ChEMBL document CHEMBL1671635, “Effect of protein binding on the pharmacological activity of highly bound antibiotics” (Antimicrob Agents Chemother, 2008)
